Data as given in ChEMBL document CHEMBL3232745, “Design, synthesis and evaluation of novel diaryl pyrrolopyrimidine and pyrrolothiazine derivatives as inhibitors of tumor necrosis factor stimulated gene-14 (TSG-14) production” (2014).

The molecules below were run on Rattus norvegicus (assay: Antiinflammatory activity in albino rat assessed as inhibition of LPS-induced TSG-14 production at 30 mg/kg, po administered 30 mins before LPS challenge measured after 4 to 6 hrs by ELISA relative to control).
Format: functional
Outline: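 Male albino rats (~200 g), three per group, dosed orally with compound suspended in 0.5% carboxymethylcellulose. LPS (Escherichia coli B055/B5, 0.1 mg/kg ip) was given 30 min after dosing. Sera were collected 4-6 h after LPS and assayed in duplicate by sandwich ELISA for rat PTX3/TSG-14 (detection limit <0.02 ng/mL). Percent inhibition was taken against an untreated LPS control, as mean ± S.E.M. (n = 3).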

First: N=c1sc(=S)[nH]c2c1cc(-c1ccccc1)n2-c1ccccc1
Second: N=c1sc(=S)[nH]c2c1cc(-c1ccc(Cl)cc1)n2-c1ccccc1
The inhibition in vivo at 30 mg/kg of the first is lower: 0% for the first, 2% for the second.

Going from Cc1ccc(-c2cc3c(=N)sc(=S)[nH]c3n2-c2ccccc2)cc1 to N=c1sc(=S)[nH]c2c1cc(-c1ccc(Br)cc1)n2-c1ccccc1, the inhibition in vivo at 30 mg/kg rises from 0% to 44%.

Going from CCSc1nc2c(cc(-c3ccccc3)n2-c2ccccc2)c(=N)s1 to CCC(C)Sc1nc2c(cc(-c3ccccc3)n2-c2ccccc2)c(=N)s1 (stereo not given), the inhibition in vivo at 30 mg/kg rises from 0% to 50%.

Compared with CCSc1nc2c(cc(-c3ccc(Cl)cc3)n2-c2ccccc2)c(=N)s1, CCSc1nc2c(cc(-c3ccc(C)cc3)n2-c2ccccc2)c(=N)s1 is lower in inhibition in vivo at 30 mg/kg: 1% for the first, 0% for the second.

Compared with CCSc1nc2c(cc(-c3ccc(Br)cc3)n2-c2ccccc2)c(=N)s1, CCC(C)Sc1nc2c(cc(-c3ccc(Br)cc3)n2-c2ccccc2)c(=N)s1 (stereo not given) is higher in inhibition in vivo at 30 mg/kg: 1% for the first, 70% for the second.

CCC(C)Sc1nc2c(cc(-c3ccc(Cl)cc3)n2-c2ccccc2)c(=N)s1 (stereo not given) and CCC(C)Sc1nc2c(cc(-c3ccc(C)cc3)n2-c2ccccc2)c(=N)s1 (stereo not given) are the same in inhibition in vivo at 30 mg/kg: 2% for the first, 2% for the second.

Going from CCn1c(=S)[nH]c2c(cc(-c3ccccc3)n2-c2ccccc2)c1=N to N=c1c2cc(-c3ccccc3)n(-c3ccccc3)c2[nH]c(=S)n1N, the inhibition in vivo at 30 mg/kg falls from 65% to 23%.

First: CCn1c(=S)[nH]c2c(cc(-c3ccc(Cl)cc3)n2-c2ccccc2)c1=N
Second: CCn1c(=S)[nH]c2c(cc(-c3ccc(C)cc3)n2-c2ccccc2)c1=N
The inhibition in vivo at 30 mg/kg of the first is higher: 61% for the first, 60% for the second.

Going from CCn1c(=S)[nH]c2c(cc(-c3ccc(Br)cc3)n2-c2ccccc2)c1=N to N=c1c2cc(-c3ccc(Br)cc3)n(-c3ccccc3)c2[nH]c(=S)n1N, the inhibition in vivo at 30 mg/kg falls from 80% to 33%.

N=c1c2cc(-c3ccc(Cl)cc3)n(-c3ccccc3)c2[nH]c(=S)n1N and Cc1ccc(-c2cc3c(=N)n(N)c(=S)[nH]c3n2-c2ccccc2)cc1 are the same in inhibition in vivo at 30 mg/kg: 0% for the first, 0% for the second.
